ChEMBL document CHEMBL1125890, “Synthesis, calcium-channel-blocking activity, and antihypertensive activity of 4-(diarylmethyl)-1-[3-(aryloxy)propyl]piperidines and structurally related compounds” (J Med Chem, 1991)

Tests used:
Rattus norvegicus [1] = assay: Antihypertensive activity expressed as change in mean arterial blood pressure (MABP) in spontaneously hypertensive rats (SHR),at 0.5-2h after 30 mg/kg oral administration; format: functional, Artery
How it was run: (§1)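 Adult male SHR, catheter implanted in carotid artery or abdominal aorta under anesthesia at least 24 h before dosing. Baseline pressure recorded 1-1.5 h. Compound given orally at 30 mg/kg as solution or suspension in 0.5% Tween 80/distilled H2O (v/v) or other vehicle. MABP read at 0.5, 1, 1.5, 2, 3, 4, 5 and 6 h. Average percent change from predose calculated per period. Paired one-tailed t test, p < 0.05. n = 3-6 rats unless noted.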

Oryctolagus cuniculus = species: Oryctolagus cuniculus; assay: Calcium channel-blocking activity by determined by ability to antagonize calcium-induced contractions of isolated rabbit aortic strips; format: functional; conditions: Aorta, read-out: pA2 (converted)
How it was run: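 Rabbit aortic strips were bathed in turn in CaCl2-containing buffer, CaCl2-free buffer, then depolarizing (KCl) CaCl2-free buffer. Cumulative CaCl2 addition induced contractions, recorded with force-displacement transducers. Responses were compared without and with 1–100 nM test compound. pA2 was calculated by the Van Rossum method from at least three tissues.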

Rattus norvegicus [2] = assay: Antihypertensive activity expressed as change in mean arterial blood pressure (MABP) in spontaneously hypertensive rats (SHR), at 3-6h after 30 mg/kg oral administration; format: functional, Artery; how it was run: as §1

Row | Structure (SMILES) | Change (Rattus norvegicus [1]) [%] | Kb (Oryctolagus cuniculus) [nM] | Change (Rattus norvegicus [2]) [%]
1 | COc1cc(C(C)=O)ccc1OCCCN1CCC(=C(c2ccc(F)cc2)c2ccc(F)cc2)CC1 | -9 | 3.98 | -12
2 | Fc1ccc(OCCCN2CCC(C(c3ccc(F)cc3)c3ccc(F)cc3)CC2)cc1 | -2 | 1.26 | -6
3 | Nc1ccc(OCCCN2CCC(C(c3ccc(F)cc3)c3ccc(F)cc3)CC2)cc1 | -5 | 31.6 | -8
